# Experiments:
# Influenza A virus = experiment: Antiviral activity against influenza A virus (A/swine/OH/511445/2007(H1N1)) Oh7 infected in MDCK cells assessed as inhibition of viral replication after 4 days by quantitative RT-PCR; assay type: functional; settings: (A/swine/OH/511445/2007(H1N1)) Oh7, MDCK, 96 h, read-out: ED50 (the source's name)
# [1] = Cytotoxicity against MDCK cells after 4 days; assay type: cell-based, Canis lupus familiaris; settings: dog, read-out: TD50
# Summary of the method: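 MDCK cells exposed to compounds at 0.1–150 μM with trypsin (10 μg/mL) for up to 4 days. Cells were inspected microscopically. TD50 was taken as the dose causing 50% cell death.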
# [2] = Therapeutic index, ratio of TD50 for MDCK cells to ED50 for influenza A virus (A/swine/OH/511445/2007(H1N1)) Oh7; assay type: cell-based; settings: dog, read-out: Ratio TD50/ED50
# Summary of the method: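 MDCK cells infected with swine influenza A/swine/OH/511445/2007 (H1N1, Oh7) and incubated with compound at 0.1–150 μM plus trypsin (10 μg/mL) for up to 4 days. Cytopathic effect was scored, and replication was confirmed by immunofluorescence and Western blot against viral nucleoprotein or whole virus. ED50 is the dose giving 50% virus reduction, and TD50 the dose giving 50% cell death. TI is TD50/ED50.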
Structure (SMILES),EC50 (Influenza A virus) [µM],CC50 at 96 h [1] [µM],selectivity ratio [2]
O=C(Oc1c(-c2ccc(O)c(O)c2)oc2cc(O)cc(O)c2c1=O)c1cc(O)c(O)c(O)c1,9.1,90.2,9.9
O=C(Oc1c(-c2ccc(O)c(O)c2)oc2cc(O)cc(O)c2c1=O)c1cc(O)ccc1O,19.4,45.2,2.3
Nc1cc(C(=O)Oc2c(-c3ccc(O)c(O)c3)oc3cc(O)cc(O)c3c2=O)ccc1O,22.6,60.1,2.7
Nc1ccc(C(=O)Oc2c(-c3ccc(O)c(O)c3)oc3cc(O)cc(O)c3c2=O)cc1O,24.1,54.8,2.3
O=C(Oc1cc(-c2oc3cc(O)cc(O)c3c(=O)c2O)ccc1O)c1cc(O)c(O)c(O)c1,> 50,,
NCCCOc1cc(-c2oc3cc(O)cc(O)c3c(=O)c2O)ccc1O,> 50,,
CCCOc1cc(O)cc2oc(-c3ccc(O)c(O)c3)c(O)c(=O)c12,> 50,,
O=c1c(OCc2ccccc2)c(-c2ccc(OCc3ccccc3)c(OCc3ccccc3)c2)oc2cc(OCc3ccccc3)cc(O)c12,> 50,,
O=C(O[C@@H]1Cc2c(O)cc(O)cc2O[C@@H]1c1cc(O)c(O)c(O)c1)c1cc(O)c(O)c(O)c1 [EPIGALOCATECHIN GALLATE],8.3,45.5,5.5
O=c1c(O[C@@H]2O[C@H](CO)[C@@H](O)[C@H](O)[C@H]2O)c(-c2ccc(O)c(O)c2)oc2cc(O)cc(O)c12 [ISOQUERCETIN],1.2,45.1,37.6
O=c1c(O)c(-c2ccc(O)c(O)c2)oc2cc(O)cc(O)c12 [QUERCETIN],48.2,83.4,1.7

# Reference: ChEMBL document CHEMBL1933043
